Compounds with a hit are over-represented: about 2.2% of the library has one in this group of screens.
LMPTP inh – LMPTP phosphatase inhibitors, primary screen, biochemical, fluorescence intensity, uHTS. recombinant LMPTP-A, OMFP fluorogenic substrate. 360,000 tested, 0.22% active. inhibition, % at 20 µM. AID 651560, 2012. Low molecular weight phosphotyrosine protein phosphatase (Homo sapiens), P24666;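 active means compounds that cut the enzyme signal by at least half of the control window in the single-dose screen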;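 further: plate controls were DMSO wells with enzyme plus substrate for no effect and substrate without enzyme for full effect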
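Test system: LMPTP-A, protein tyrosine phosphatase of low molecular weight; Input: 0.625 nM enzyme; Incubation: 50 min dark incubation at room temperature; Signal: endpoint fluorescence intensity from OMFP dephosphorylation; Read-out basis: % inhibition versus control wells.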
STEP inh – STEP phosphatase inhibitors, primary screen, biochemical, fluorescence intensity, uHTS | Tyrosine-protein phosphatase non-receptor type 5 (Homo sapiens), P54829 | recombinant STEP, OMFP fluorogenic substrate | inhibition, % at 20 µM | 360,000 tested, 0.25% active | AID 588621, 2011;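 active means inhibition at 20 µM, scaled per plate between control wells, above about 37%, limit read from the data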;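 further: 0% = DMSO with enzyme and substrate and 100% = substrate only without enzyme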
Target sequence (P54829 whole entry, looked up): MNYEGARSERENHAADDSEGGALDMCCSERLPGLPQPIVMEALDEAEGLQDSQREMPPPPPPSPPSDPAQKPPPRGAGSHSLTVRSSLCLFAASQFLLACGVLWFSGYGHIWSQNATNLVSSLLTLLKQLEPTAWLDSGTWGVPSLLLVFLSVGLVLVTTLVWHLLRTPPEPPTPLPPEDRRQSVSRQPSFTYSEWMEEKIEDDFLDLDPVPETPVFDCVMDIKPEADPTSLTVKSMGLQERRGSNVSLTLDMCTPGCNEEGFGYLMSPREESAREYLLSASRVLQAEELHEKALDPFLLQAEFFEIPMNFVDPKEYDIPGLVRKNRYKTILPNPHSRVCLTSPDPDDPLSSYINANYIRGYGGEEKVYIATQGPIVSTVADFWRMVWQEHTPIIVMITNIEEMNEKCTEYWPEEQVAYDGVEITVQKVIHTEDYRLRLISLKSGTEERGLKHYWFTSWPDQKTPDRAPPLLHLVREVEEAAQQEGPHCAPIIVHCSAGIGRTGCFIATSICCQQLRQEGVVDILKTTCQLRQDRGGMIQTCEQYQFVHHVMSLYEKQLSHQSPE
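Measure: Control-normalized % inhibition with plate pattern correction | Test system: STEP phosphatase, cell-free reaction | Medium: pH 6.0 Bis-Tris with DTT and Tween 20 | Technique: Fluorescence, 480/540 nm | Times: Reaction 20 min, ambient temperature | Doses: Single compound dose of 20 µM, 1% DMSO final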
GRK2 aptamer HTS – compounds blocking aptamer binding on GRK2 – biochemical, human GRK2, bead flow cytometry, HTS, primary screen; inhibition of aptamer binding, % at 10 µM; 330,000 tested, 0.59% active; AID 488847, 2010; FAM-aptamer displacement from GRK2;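 active means inhibition of aptamer binding above 40%, roughly 3 SD of noise, on plates passing a quality check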;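 further: median bead fluorescence of bound FAM aptamer so fluorescent compounds give negative values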
DNMT1 inh – human DNMT1 methyltransferase inhibitors, primary screen, biochemical, molecular beacon, fluorescence, HinP1I cleavage, uHTS | DNA (cytosine-5)-methyltransferase 1 (Homo sapiens), P26358 | inhibition (reported as % activation of signal), % at 10 µM | 360,000 tested, 0.83% active | AID 588458, 2011; in the data active means inhibition above about 50%
SUMO1-SIM PPI – modulators of SUMO1 protein-protein interactions, primary screen, biochemical, uHTS | Small ubiquitin-related modifier 1 (Homo sapiens), P63165 | SUMO1 binding to a labelled peptide, TR-FRET, 1 h | 360,000 tested, 0.33% active | inhibition, % at 20 µM; in the data active means inhibition above about 37%
Scp1 inh – Scp-1 phosphatase inhibitors, primary screen, biochemical, colorimetric, uHTS | Carboxy-terminal domain RNA polymerase II polypeptide A small phosphatase 1 (Homo … | Recombinant Scp1, phosphopeptide, malachite green phosphate absorbance | inhibition, % at 20 µM | 340,000 tested, 0.88% active | AID 493091, 2011;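 active means inhibition above about 50% at 20 µM, limit read from the data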;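 further: plate controls were DMSO wells with enzyme for no effect and wells lacking enzyme for full effect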
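Test system: SCP-1 phosphatase catalytic domain, residues 76-261 | Compound dosing: One concentration, 20 µM, with 1.0% DMSO | Schedule: 45 min room-temperature reaction, 5 min colour, 30 min stabiliser | Detection: Absorbance at 630 nm | Read-out basis: % inhibition of SCP-1 phosphate liberation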
Scp-1 conf – Scp-1 phosphatase inhibitors, retest, confirmation, biochemical, colorimetric, single concentration. shares compounds with Scp1 inh. recombinant SCP-1 catalytic domain, phosphate release, malachite green absorbance. inhibition, % at 20 µM. 2,500 tested, 61% active;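 further: plate controls were DMSO with enzyme for no effect and buffer wells lacking enzyme for full effect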
Scp-1 MG ctr – colorimetric readout interference by compounds, confirmation, artefact control for Scp-1 inhibitor project, biochemical, single concentration. shares compounds with Scp1 inh. Colorimetric interference counterscreen, malachite green absorbance 630 nm. apparent inhibition (interference), % at 20 µM. 2,500 tested, under 10 active;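 further: compounds added after enzyme reaction finished so only phosphate colour detection is probed; plate controls were DMSO wells with completed Scp-1 reaction for no effect and substrate wells lacking enzyme for full effect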
Scp1 DSF – Scp-1 binding by thermal shift, confirmation, orthogonal assay for Scp-1 inhibitor project, biophysical, differential scanning fluorimetry. shares compounds with Scp1 inh. AID 540329, 2011. thermal shift relative to vanadate control, % at 40 µM. 1,500 tested, 25% active. Recombinant SCP1, Sypro Orange thermal shift Tm;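 active means substances whose mean melting-temperature shift, as a percentage of the reference inhibitor's shift, reaches about 5.3%, limit read from the data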;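 further: 0% = Tm of DMSO wells and 100% = Tm with sodium orthovanadate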
DNMT1 inh conf – DNMT1 methyltransferase inhibitor retest, confirmation, biochemical, molecular beacon, fluorescence, single concentration | shares compounds with DNMT1 inh | DNMT1 molecular beacon HinP1I cleavage | inhibition, % at 10 µM | 2,300 tested, 8% active | AID 602385, 2012;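 active means average inhibition of at least 30% in the single-concentration confirmation test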
Beacon interf – beacon fluorescence artifact counter-screen. shares compounds with DNMT1 inh. DNMT1 molecular beacon spectral interference counterscreen, fluorescence 485/520. activation (fluorescence interference), % at 10 µM. 2,300 tested, 1% active. AID 602387;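 active means activation of at least 30% at 10 µM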;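 further: DNMT1 catalytic domain with a HinP1I cleavage step and a FAM/dabcyl DNA beacon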
STEP conf – STEP phosphatase inhibitor hit confirmation, biochemical, fluorescence intensity, single concentration; inhibition, % at 20 µM; shares compounds with STEP inh; recombinant STEP, OMFP fluorogenic substrate; 520 tested, 32% active; call rule not given here;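 further: 0% = enzyme with substrate plus DMSO and 100% = substrate without enzyme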
An asterisk follows results filed as active; / = no result shown.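 How the source made its calls, unless noted: active means inhibition of at least 30% at 20 µM; inactive means the rest.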

SMILES	LMPTP inh	STEP inh	GRK2 aptamer HTS	DNMT1 inh	SUMO1-SIM PPI	Scp1 inh	Scp-1 conf	Scp-1 MG ctr	Scp1 DSF	DNMT1 inh conf	Beacon interf	STEP conf
N=c1c2ccccc2nnn1-c1ccc(C(F)(F)F)cc1	68*	94*	0	24	-6	73*	62*	-11	-5	/	/	17
Fc1ccccc1COc1ccc(Br)cc1CNCC1CCCO1 (stereo not drawn)	1	-4	0	6	3	1	/	/	/	/	/	/
Cc1ccc(-c2nc(NC(=O)CSc3cc(C)c4ccccc4n3)ns2)cc1	66*	70*	2	90*	25	106*	84*	-9	1	3	-4	50*
CN(C)c1cc(-c2ccc(Cl)c(Cl)c2)oc(=O)c1Cl	60*	96*	0	62*	26	107*	81*	-18	3	0	-2	13
COc1cccc(N2[C@@H](CC(=O)O)c3ccc(/C=C/C(=O)O)cc3S2(=O)=O)c1	8	50*	28	102*	9	70*	54*	-15	-2	1	1	36*
C[C@H]1CN([C@@H](C)CO)C(=O)c2cc(C#Cc3ccccn3)cnc2O[C@@H]1CN(C)Cc1ccccc1	-1	1	/	4	6	/	/	/	/	/	/	/
Cc1ccc(S(=O)(=O)N2[C@H](CC(=O)c3ccc(F)cc3)OC[C@@H]2C(C)C)cc1	0	/	/	/	-6	/	/	/	/	/	/	/
O=C(Nc1cccc(-c2nc3ccccc3s2)c1)c1cc(=O)c2ccccc2o1	37	80*	3	52*	3	72*	43*	-14	-6	1	1	5
COC(=O)[C@@]12C[C@@H](CC(=O)NCc3ccc(OC)c(OC)c3)C(=O)N(Cc3ccc4c(c3)OCO4)C1=CCC(C)(C)C2	1	/	/	/	2	/	/	/	/	/	/	/
Cc1csc2nc(NC(=O)c3ccccc3)sc(=O)c12	57*	79*	2	24	-7	87*	70*	-15	-8	/	/	16
CCCCC(=O)N(C)c1c(CC)nc2c(OCC=C(C)C)cccn12	-2	-1	/	-4	-2	/	/	/	/	/	/	/
COCCN1C(=O)C(=O)/C(=C(/O)c2cccc(OC)c2)C1c1ccco1 (stereo not drawn)	-1	3	33	75*	1	57*	56*	-3	3	7	4	/

Screening results: PubChem, several laboratories
